Legend:
[1] = biological target: T1, Dual specificity protein kinase CLK1 (Homo sapiens, UniProt P49759); test: Inhibition of recombinant human GST-tagged Clk1 expressed in Escherichia coli at 100 nM using RS repeat substrate peptide after 15 mins in presence of [gamma-32]-ATP
Target sequence in this assay (P49759 whole entry, looked up): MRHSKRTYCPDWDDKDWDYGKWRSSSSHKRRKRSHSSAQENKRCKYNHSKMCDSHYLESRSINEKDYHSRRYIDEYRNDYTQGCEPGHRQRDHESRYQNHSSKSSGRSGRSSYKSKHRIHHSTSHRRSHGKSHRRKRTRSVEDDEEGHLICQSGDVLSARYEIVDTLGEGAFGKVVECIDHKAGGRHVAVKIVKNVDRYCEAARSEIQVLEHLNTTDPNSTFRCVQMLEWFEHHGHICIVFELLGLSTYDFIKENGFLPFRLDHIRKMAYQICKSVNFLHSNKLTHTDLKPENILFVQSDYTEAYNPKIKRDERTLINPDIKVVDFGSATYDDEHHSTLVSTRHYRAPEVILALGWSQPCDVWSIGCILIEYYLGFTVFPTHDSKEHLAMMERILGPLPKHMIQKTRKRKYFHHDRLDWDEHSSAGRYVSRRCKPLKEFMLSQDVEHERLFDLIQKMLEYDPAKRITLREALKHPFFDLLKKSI

[2] = biological target: T1, Dual specificity protein kinase CLK1; test: Inhibition of recombinant human GST-tagged Clk1 expressed in Escherichia coli using RS repeat substrate peptide after 15 mins in presence of [gamma-32]-ATP
Target sequence in this assay (P49759 whole entry): as the sequence (P49759 whole entry, looked up) above

T-24 = test: Cytotoxicity against human T24 cells assessed as growth inhibition after 5 days by MTT assay; assay type: functional; settings: T-24, 120 h
Procedure, shortened: (§1)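 They were seeded at 5000 cells per well onto compound or DMSO (0.2% final). Plates were kept 5 days at 37 °C in 5% CO2 with no medium change, then read by MTT.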

MDA-MB-231 = test: Cytotoxicity against human MDA-MB-231 cells assessed as growth inhibition after 5 days by MTT assay; assay type: functional; settings: MDA-MB-231, 120 h; procedure, shortened: as §1
T47D = test: Cytotoxicity against human T47D cells assessed as growth inhibition after 5 days by MTT assay; assay type: functional; settings: 120 h; procedure, shortened: as §1

| SMILES | inhibition [1] | also measured |
| --- | --- | --- |
| COc1ccc2sc(C(=O)Nc3nccs3)cc2c1 | 28.2% | – |
| COc1ccc2sc(C(=O)N3CCN(C)CC3)cc2c1 | 0% | – |
| COc1cccc(CN(C)C(=O)c2cc3cc(OC)ccc3s2)c1 | 31.6% | – |
| COc1ccc2sc(C(=O)N[C@H](C(=O)O)C(C)C)cc2c1 | 0% | – |
| COc1ccc2sc(C(=O)N(C)Cc3ccccc3F)cc2c1 | 43.2% | – |
| COc1ccc2sc(C(=O)N3CCOCC3)cc2c1 | 0% | – |
| COc1ccc2sc(C(=O)N(C)Cc3cccnc3)cc2c1 | 51% | IC50 [2]: 81.6 nM; GI50 (T-24): 12.5 µM; GI50 (MDA-MB-231): 25.7 µM; GI50 (T47D): 25.4 µM |
| COc1ccc2sc(C(=O)Nc3ccccc3)cc2c1 | 0.54% | – |
| COc1cccc(CNC(=O)c2cc3cc(OC)ccc3s2)c1 | 13.4% | – |

Second part, led by results:

| inhibition [1] | SMILES | also measured |
| --- | --- | --- |
| 0% | COC(=O)CNC(=O)c1cc2cc(OC)ccc2s1 | – |
| 7.7% | COc1ccc2sc(C(=O)NCCN)cc2c1 | – |
| 23.2% | COc1ccc2sc(C(=O)NCc3ccccc3F)cc2c1 | – |
| 59.4% | COc1ccc2sc(C(=O)NCc3ccccc3)cc2c1 | IC50 [2]: 84 nM |
| 33.4% | COc1ccc2sc(C(=O)NCc3ccco3)cc2c1 | – |
| 0% | COc1ccc2sc(C(=O)NCc3ccccn3)cc2c1 | – |
| 37% | C=CCNC(=O)c1cc2cc(OC)ccc2s1 | – |
| 0% | CCOC(=O)[C@H](C)NC(=O)c1cc2cc(OC)ccc2s1 | – |
| 0% | COc1ccc2sc(C(=O)NCCO)cc2c1 | – |
| 0% | COc1ccc2sc(C(=O)NCc3ncc[nH]3)cc2c1 | – |

Source: ChEMBL document CHEMBL4014345, “Development of Selective Clk1 and -4 Inhibitors for Cellular Depletion of Cancer-Relevant Proteins” (J Med Chem, 2017)
